From ChEMBL document CHEMBL1149845, “Synthesis, cytotoxic activities and structure-activity relationships of topoisomerase I inhibitors: indolizinoquinoline-5,12-dione derivatives” (Bioorg Med Chem, 2008)

Experiments:
[1] = Cytotoxicity against human GLC82 cells after 2 days by MTT assay; format: functional, cell-based; conditions: GLC82, 48 h
Summary of the method: (§1)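 Cells grown in RPMI-1640 with 10% FBS, penicillin 100 U/mL and streptomycin 100 µg/mL at 37 °C, 5% CO2, passage 3–6. Exponential-phase cells seeded at 5 × 10⁴–1 × 10⁵ cells/ml, grown overnight, then exposed for 2 days to compounds predissolved in DMSO at selected concentrations. Viability read by MTT.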

NCI-H460 = assay: Cytotoxicity against human NCI-H460 cells after 2 days by MTT assay; format: functional, cell-based; conditions: NCI-H460, 48 h; summary of the method: as §1
HL-60 = assay: Cytotoxicity against human HL60 cells after 2 days by MTT assay; format: functional, cell-based; conditions: HL-60, 48 h; summary of the method: as §1
MCF7 = assay: Cytotoxicity against human MCF7 cells after 2 days by MTT assay; format: functional, cell-based; conditions: MCF7, 48 h; summary of the method: as §1
Bos taurus [2] = species on record: Bos taurus; assay: Inhibition of calf thymus topoisomerase 1-mediated supercoiled plasmid DNA relaxation at 125 uM
Bos taurus [3] = species on record: Bos taurus; assay: Inhibition of calf thymus topoisomerase 1-mediated supercoiled plasmid DNA relaxation at 0.2 uM
Summary of the method: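 Calf thymus TOP1 relaxation of 0.5 µg pBR322 in 20 µL buffer (20 mM Tris pH 7.5, 0.1 mM EDTA, 10 mM MgCl2, 50 µg/mL acetylated BSA, 100 mM KCl), compound from DMSO. Started by adding DNA, 30 min at 37 °C, stopped with loading buffer. 1% agarose gel in Tris-borate/EDTA at 5 V/cm, ethidium bromide stain. Supercoiled DNA quantified densitometrically.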

SMILES	IC50 [1] [µM]	IC50 (NCI-H460) [µM]	IC50 (HL-60) [µM]	IC50 (MCF7) [µM]	inhibition (Bos taurus [2]) [%]	inhibition (Bos taurus [3]) [%]
CCOC(=O)c1c2c(n3cccc(Br)c13)C(=O)c1ncccc1C2=O	< 0.25	2	9.32	10.3	–	–
CCOC(=O)c1c2c(n3cccc(C)c13)C(=O)c1cccnc1C2=O	9.27	–	11.7	> 25	–	–
CCOC(=O)c1c2c(n3cccc(O)c13)C(=O)c1ncccc1C2=O	7.2	> 25	> 25	> 25	–	–
CC[C@@]1(O)C(=O)OCc2c1cc1n(c2=O)Cc2cc3ccccc3nc2-1	–	–	–	–	81.3	–
Cc1c2c(n3ccccc13)C(=O)c1cccnc1C2=O	21.5	> 25	> 25	> 25	–	–
CC(=O)c1c2c(n3cccc(F)c13)C(=O)c1cccnc1C2=O	12.7	6.75	1.39	9.28	–	–
CC(=O)c1c2c(n3cccc(N)c13)C(=O)c1ncccc1C2=O	12.2	> 25	22.3	> 25	–	–
CCOC(=O)c1c2c(n3cccc(C)c13)C(=O)c1ncccc1C2=O	1.83	–	0.22	14.5	–	–
CCOC(=O)c1c2c(n3cccc(N)c13)C(=O)c1cccnc1C2=O	23.5	19	> 25	> 25	–	–
CCOC(=O)c1c2c(n3ccccc13)C(=O)c1cccnc1C2=O	2.4	1.9	14.5	6.38	–	–
CCOC(=O)c1c2c(n3cccc(F)c13)C(=O)c1ncccc1C2=O	< 0.25	< 0.25	1.37	7.01	–	–
Cc1c2c(n3ccccc13)C(=O)c1ncccc1C2=O	14.2	12.2	12.5	> 25	–	–
CC(=O)c1c2c(n3cccc(O)c13)C(=O)c1cccnc1C2=O	16.3	> 25	> 25	–	–	–
CCOC(=O)c1c2c(n3ccccc13)C(=O)c1ncccc1C2=O	< 0.25	< 0.25	0.88	0.96	–	–
CCOC(=O)c1c2c(n3ccccc13)C(=O)c1ccccc1C2=O	> 25	–	> 25	> 25	–	–
CC(=O)c1c2c(n3cccc(F)c13)C(=O)c1ncccc1C2=O	5.26	< 0.25	0.17	2.31	–	–

SMILES	IC50 [1] [µM]	IC50 (NCI-H460) [µM]	IC50 (HL-60) [µM]	IC50 (MCF7) [µM]	inhibition (Bos taurus [2]) [%]	inhibition (Bos taurus [3]) [%]
CC(=O)c1c2c(n3ccccc13)C(=O)c1cccnc1C2=O	1.9	1.4	14.7	12.7	–	–
CCOC(=O)c1c2c(n3cccc(Cl)c13)C(=O)c1ncccc1C2=O	< 0.25	2.1	6.52	7.37	100	5.8
CC(=O)c1c2c(n3cccc(Cl)c13)C(=O)c1cccnc1C2=O	16.1	1.5	2.2	16.1	–	–
CC(=O)c1c2c(n3ccccc13)C(=O)c1ncccc1C2=O	< 0.25	< 0.25	0.86	7.92	–	–
CCOC(=O)c1c2c(n3cccc(Cl)c13)C(=O)c1cccnc1C2=O	9.73	2.2	15.4	19.9	–	–
O=C1c2cc3ccccn3c2C(=O)c2cccnc21	16.7	12.3	14.7	20.2	–	–
CC(=O)c1c2c(n3cccc(Br)c13)C(=O)c1cccnc1C2=O	4.68	0.2	1.56	12.4	–	–
CC(=O)c1c2c(n3cccc(Cl)c13)C(=O)c1ncccc1C2=O	6.85	0.23	0.19	7.83	–	–
CCOC(=O)c1c2c(n3cccc(Br)c13)C(=O)c1cccnc1C2=O	1.1	2.4	11.5	20.8	–	–
CCOC(=O)c1c2c(n3cccc(O)c13)C(=O)c1cccnc1C2=O	23.8	23.3	> 25	> 25	–	–
O=C1c2cccnc2C(=O)c2c1cc1ccccn21	11.5	15.6	17	> 25	–	–
CC(=O)c1c2c(n3cccc(Br)c13)C(=O)c1ncccc1C2=O	2.01	2.15	0.21	11.7	–	–
CC(=O)c1c2c(n3cccc(O)c13)C(=O)c1ncccc1C2=O	19.5	24.9	> 25	17.6	–	–
CCOC(=O)c1c2c(n3cccc(F)c13)C(=O)c1cccnc1C2=O	1.7	1.2	5.51	6.2	–	–
CC(=O)c1c2c(n3cccc(N)c13)C(=O)c1cccnc1C2=O	10.3	10.3	15.8	> 25	–	–
CCOC(=O)c1c2c(n3cccc(N)c13)C(=O)c1ncccc1C2=O	23.4	17.6	16.4	20.9	–	–
